Assay results from ChEMBL document CHEMBL5705891, “Small-molecule kinase inhibitors provide insight into Mps1 cell cycle function” (Nat Chem Biol, 2010).

Experiments:
[1] = target: Leukocyte tyrosine kinase receptor (Homo sapiens, UniProt P29376); assay: Inhibition of LTK (unknown origin) assessed as residual enzyme activity at 10 uM by Ambit kinase binding assay relative to control
TERT-RPE1 = assay: Antiproliferative activity against hTERT-RPE1 cells assessed as loss of clonal survival upto 25 uM incubated for 10 days by crystal violet staining based assay; format: toxicity, cell-based; details: human, tert-rpe1, 240 h, time 10 day
How it was run: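 Colony outgrowth: cells plated at 200 cells per 60-mm dish, exposed to compound or DMSO vehicle and stained with crystal violet after 10 days. HCT116 grown in McCoy's 5A; A549 and HeLa in DMEM; hTERT-RPE1 in DMEM/F-12. All media had 10% FBS and penicillin/streptomycin, 37°C, 5% CO2. Quantified from 3 independent experiments, mean + SD, Student's t test.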

Leukocyte tyrosine kinase receptor, sequence (P29376 whole entry): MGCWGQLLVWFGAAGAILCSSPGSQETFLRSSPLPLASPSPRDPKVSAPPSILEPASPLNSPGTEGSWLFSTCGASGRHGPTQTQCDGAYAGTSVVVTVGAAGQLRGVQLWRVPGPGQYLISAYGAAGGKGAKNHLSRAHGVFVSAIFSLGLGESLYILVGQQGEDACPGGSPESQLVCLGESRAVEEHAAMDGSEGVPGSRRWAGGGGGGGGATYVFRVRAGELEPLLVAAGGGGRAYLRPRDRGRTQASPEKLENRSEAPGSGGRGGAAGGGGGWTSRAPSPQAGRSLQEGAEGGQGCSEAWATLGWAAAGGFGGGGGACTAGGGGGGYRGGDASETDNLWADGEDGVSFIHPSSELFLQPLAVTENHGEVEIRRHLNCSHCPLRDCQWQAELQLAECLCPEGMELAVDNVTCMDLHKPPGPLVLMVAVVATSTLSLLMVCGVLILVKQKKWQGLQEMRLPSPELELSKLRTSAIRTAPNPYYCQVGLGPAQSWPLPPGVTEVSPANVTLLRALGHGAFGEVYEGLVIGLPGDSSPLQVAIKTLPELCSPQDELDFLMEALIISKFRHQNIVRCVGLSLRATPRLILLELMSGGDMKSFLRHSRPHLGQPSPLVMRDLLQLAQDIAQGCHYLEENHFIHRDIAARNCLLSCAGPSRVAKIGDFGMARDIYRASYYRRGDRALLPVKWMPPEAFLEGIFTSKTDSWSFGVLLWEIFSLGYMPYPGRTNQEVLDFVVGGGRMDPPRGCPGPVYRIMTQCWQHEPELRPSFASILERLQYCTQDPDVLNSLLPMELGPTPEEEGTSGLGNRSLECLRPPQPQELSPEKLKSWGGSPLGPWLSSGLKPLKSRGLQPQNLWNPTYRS

Row | SMILES | Activity [1] [%] | Activity (TERT-RPE1)
1 | O=C1c2ccccc2-c2n[nH]c3cccc1c23 | 32 | 
2 | COc1cc(N2CCC(O)CC2)ccc1Nc1cc(Nc2ccccc2S(=O)(=O)C(C)C)c2cc[nH]c2n1 |  | Toxic
